Assay results reported in publication PMC3228889 (International Journal of Cancer. Journal International du …, 2011).
Read-outs that look alike come from different tables or passages of the source. Values belong to the molecule of their own block, whether it stands above or below them.

Assays:
U266 MM cells [1] = assay: MTT cell viability assay; assay type: cell-based, human; conditions: read-out: IC50 cell viability, U266, 72 hours
ARH-77 MM cells [2] = assay: MTT cell viability assay; assay type: cell-based, human; conditions: read-out: IC50 cell viability, ARH-77, 72 hours
STAT3 [3] = molecular target: T1, STAT3 (Homo sapiens, UniProt P40763); assay: STAT3 DNA binding activity in nuclear extracts; assay type: cell-based; conditions: 24 hours, U266 and ARH-77 MM cells
U266 MM cells [4] = assay: Annexin-V/PI flow cytometry apoptosis; assay type: cell-based, human; conditions: 24 hours
Outline: (§1)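 Cells were treated with test compound or DMSO for 24 h, harvested, washed in cold PBS and resuspended in 1× binding buffer at 1 × 10^6 cells/ml. Annexin V-FITC and PI were added for 15 min at RT in the dark. Analysis was by flow cytometry within 1 h. Results come from at least 3 independent experiments, compared with DMSO by Mann-Whitney test.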

ARH-77 MM cells [5] = assay: Annexin-V/PI flow cytometry apoptosis; assay type: cell-based, human; conditions: 24 hours
Outline: as §1

U266 cells = assay: Synergy of LLL12 and lenalidomide, combinational index; assay type: cell-based, human; conditions: LLL12 combined with lenalidomide, U266, all combinations; CI < 1 = synergism
ARH-77 MM tumor cells = assay: Mouse xenograft model; assay type: in vivo, NOD/SCID mice; conditions: 5 mg/kg daily intraperitoneal, vs DMSO
STAT3 [6] = molecular target: T1, STAT3; assay: Western blot, constitutive STAT3 phosphorylation; assay type: cell-based
Outline: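 U266 and ARH-77 cells were treated with test compound or DMSO for 24 h. Primary CD138+ patient cells were isolated by positive magnetic selection (n=3 patients). Cells were lysed in cold RIPA buffer with protease inhibitors, run on SDS-PAGE and transferred to PVDF. Blots were probed for p-STAT3 (Tyr705) and total STAT3 and developed by chemiluminescence, with GAPDH as loading control.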

STAT3 [7] = molecular target: T1, STAT3; assay: Western blot, IL-6 and IFN-α induced STAT3 phosphorylation; assay type: cell-based; conditions: MM.1S, 2 hours pre-treatment, 30 minutes stimulation
STAT1 = STAT1 (Homo sapiens, UniProt P42224); assay: Western blot, cytokine-induced STAT1 phosphorylation; assay type: cell-based; conditions: MM.1S, IFN-α stimulated, 2 hours pre-treatment
Outline: (§2)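 MM.1S cells were serum-starved for 24 h, then pre-treated for 2 h with test compound (2.5–10 μM), a reference STAT3 inhibitor (2.5–20 μM) or DMSO. IFN-α (25ng/ml) was added for 30 min in the presence or absence of test compound. Western blots of RIPA lysates were probed for p-STAT1 (Tyr701) or p-STAT2 (Tyr690).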

STAT2 = STAT2 (Homo sapiens, UniProt P52630); assay: Western blot, cytokine-induced STAT2 phosphorylation; assay type: cell-based; conditions: MM.1S, IFN-α stimulated, 2 hours pre-treatment
Outline: as §2

STAT4 = STAT4 (Homo sapiens, UniProt Q14765); assay: Western blot, IL-4 induced STAT4 phosphorylation; assay type: cell-based; conditions: IM-9 human MM cells
Outline: (§3)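 IM-9 cells were serum-starved for 24 h, then left untreated or pre-treated for 2 h with test compound (2.5–10 μM), a reference STAT3 inhibitor (2.5–20 μM) or DMSO. IL-4 (25ng/ml) was added, and cells were harvested 30 min later. Blots of RIPA lysates were probed for p-STAT4 (Tyr693) or p-STAT6 (Tyr641).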

STAT6 = STAT6 (Homo sapiens, UniProt P42226); assay: Western blot, IL-4 induced STAT6 phosphorylation; assay type: cell-based; conditions: IM-9 human MM cells
Outline: as §3

mTOR = assay: Western blot, mTOR phosphorylation; assay type: cell-based, human; conditions: U266 and ARH-77 MM cells
Outline: (§4)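 MM cells were treated with test compound (2.5, 5 or 10μM) or DMSO for 24 h, then lysed in cold RIPA buffer with protease inhibitors. Lysates were run on SDS-PAGE, transferred to PVDF and probed with antibodies to p-ERK1/2 (Thr202/Tyr204), p-Src (Tyr416), p-mTOR (Ser2448), or cleaved caspase-3 and cleaved PARP. Detection was by enhanced chemiluminescence, with GAPDH as loading control.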

Src = assay: Western blot, Src phosphorylation; assay type: cell-based, human; conditions: U266 and ARH-77 MM cells
Outline: as §4

ERK(1/2) = assay: Western blot, ERK; assay type: cell-based, human
Outline: as §4

RPMI-8226 = assay: Western blot, cleaved caspase-3 and PARP; assay type: cell-based, human; conditions: IL-6 independent RPMI-8226, P-STAT3 too low to be detected
Outline: as §4

MM1.S MM cells = assay: MTT viability of MM1.S cells; assay type: cell-based, human
STAT3 [8] = molecular target: T1, STAT3; assay: STAT3 nuclear localization, immunofluorescence staining; assay type: cell-based; conditions: U266 cells
[9] = system: STAT3 downstream target genes; assay: RT-PCR of STAT3 downstream target genes; assay type: cell-based, human; conditions: U266 and ARH-77, 24-h
BMX = BMX (Homo sapiens, UniProt P51813); conditions: read-out: IC50 kinase activity, BMX; 10 concentrations, 100 μM highest
Fgr = Fgr (Homo sapiens, UniProt P09769); conditions: read-out: IC50 kinase activity, Fgr; 10 concentrations, 100 μM highest
LcK = LcK (Homo sapiens, UniProt P06239); conditions: read-out: IC50 kinase activity, LcK; 10 concentrations, 100 μM highest
BRK = BRK (Homo sapiens, UniProt Q13882); conditions: read-out: IC50 kinase activity, BRK; 10 concentrations, 100 μM highest
Fyn = Fyn (Homo sapiens, UniProt P06241); conditions: read-out: IC50 kinase activity, Fyn; 10 concentrations, 100 μM highest
Lyn = Lyn (Homo sapiens, UniProt P07948); conditions: read-out: IC50 kinase activity, Lyn; 10 concentrations, 100 μM highest
CSK = CSK (Homo sapiens, UniProt P41240); conditions: read-out: IC50 kinase activity, CSK; 10 concentrations, 100 μM highest
JAK3 = JAK3 (Homo sapiens, UniProt P52333); conditions: read-out: IC50 kinase activity, JAK3; 10 concentrations, 100 μM highest
ZAP-70 = ZAP-70 (Homo sapiens, UniProt P43403); conditions: read-out: IC50 kinase activity, ZAP-70; 10 concentrations, 100 μM highest
AKT2 = AKT2 (Homo sapiens, UniProt P31751); conditions: read-out: IC50 kinase activity, AKT2; 10 concentrations, 100 μM highest
IKKb = IKKb (Homo sapiens, UniProt O14920); conditions: read-out: IC50 kinase activity, IKKb; 10 concentrations, 100 μM highest
PAK2 = PAK2 (Homo sapiens, UniProt Q13177); conditions: read-out: IC50 kinase activity, PAK2; 10 concentrations, 100 μM highest
CDK1/CyclinB = CDK1/CyclinB (Homo sapiens, UniProt P06493); conditions: read-out: IC50 kinase activity, CDK1/CyclinB; 10 concentrations, 100 μM highest
JNK1 = JNK1 (Homo sapiens, UniProt P45983); conditions: read-out: IC50 kinase activity, JNK1; 10 concentrations, 100 μM highest
PDGFR-a = PDGFR-a (Homo sapiens, UniProt P16234); conditions: read-out: IC50 kinase activity, PDGFR-a; 10 concentrations, 100 μM highest
FAK = FAK (Homo sapiens, UniProt Q05397); conditions: read-out: IC50 kinase activity, FAK; 10 concentrations, 100 μM highest
JNK2 = JNK2 (Homo sapiens, UniProt P45984); conditions: read-out: IC50 kinase activity, JNK2; 10 concentrations, 100 μM highest
PKC-a = PKC-a (Homo sapiens, UniProt P17252); conditions: read-out: IC50 kinase activity, PKC-a; 10 concentrations, 100 μM highest
FGFR2 = FGFR2 (Homo sapiens, UniProt P21802); conditions: read-out: IC50 kinase activity, FGFR2; 10 concentrations, 100 μM highest
PAK1 = PAK1 (Homo sapiens, UniProt Q13153); conditions: read-out: IC50 kinase activity, PAK1; 10 concentrations, 100 μM highest
PKC-d = PKC-d (Homo sapiens, UniProt Q05655); conditions: read-out: IC50 kinase activity, PKC-d; 10 concentrations, 100 μM highest
[10] = system: twenty one purified human protein kinases
[11] = 5 mg/kg daily intraperitoneal, vs vehicle-treated mice
[12] = system: normal human peripheral blood lymphocytes
[13] = system: normal human marrow [CD138(−)] cells; conditions: 10μM, 24h, MTS

T1 sequence (P40763 whole entry): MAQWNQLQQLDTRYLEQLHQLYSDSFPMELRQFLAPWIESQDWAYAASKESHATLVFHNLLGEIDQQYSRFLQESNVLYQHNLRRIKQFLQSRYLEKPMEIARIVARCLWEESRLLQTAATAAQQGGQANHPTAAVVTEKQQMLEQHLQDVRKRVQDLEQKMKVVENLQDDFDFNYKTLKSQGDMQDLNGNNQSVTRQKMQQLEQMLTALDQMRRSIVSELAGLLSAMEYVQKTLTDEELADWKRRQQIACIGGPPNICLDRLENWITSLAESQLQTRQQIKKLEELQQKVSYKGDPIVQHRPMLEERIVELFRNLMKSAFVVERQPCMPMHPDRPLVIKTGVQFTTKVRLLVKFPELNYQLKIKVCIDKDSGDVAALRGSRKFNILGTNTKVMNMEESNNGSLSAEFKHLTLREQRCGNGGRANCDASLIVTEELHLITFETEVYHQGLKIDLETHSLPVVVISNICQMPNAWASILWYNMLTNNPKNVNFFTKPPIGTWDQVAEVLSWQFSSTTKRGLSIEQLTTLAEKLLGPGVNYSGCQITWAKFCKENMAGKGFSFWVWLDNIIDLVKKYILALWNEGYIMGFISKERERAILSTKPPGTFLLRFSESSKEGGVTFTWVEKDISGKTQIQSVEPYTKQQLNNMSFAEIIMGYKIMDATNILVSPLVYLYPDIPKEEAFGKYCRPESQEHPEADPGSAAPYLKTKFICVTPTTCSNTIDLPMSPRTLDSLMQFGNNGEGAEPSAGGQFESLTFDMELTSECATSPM
LcK, sequence (P06239 whole entry): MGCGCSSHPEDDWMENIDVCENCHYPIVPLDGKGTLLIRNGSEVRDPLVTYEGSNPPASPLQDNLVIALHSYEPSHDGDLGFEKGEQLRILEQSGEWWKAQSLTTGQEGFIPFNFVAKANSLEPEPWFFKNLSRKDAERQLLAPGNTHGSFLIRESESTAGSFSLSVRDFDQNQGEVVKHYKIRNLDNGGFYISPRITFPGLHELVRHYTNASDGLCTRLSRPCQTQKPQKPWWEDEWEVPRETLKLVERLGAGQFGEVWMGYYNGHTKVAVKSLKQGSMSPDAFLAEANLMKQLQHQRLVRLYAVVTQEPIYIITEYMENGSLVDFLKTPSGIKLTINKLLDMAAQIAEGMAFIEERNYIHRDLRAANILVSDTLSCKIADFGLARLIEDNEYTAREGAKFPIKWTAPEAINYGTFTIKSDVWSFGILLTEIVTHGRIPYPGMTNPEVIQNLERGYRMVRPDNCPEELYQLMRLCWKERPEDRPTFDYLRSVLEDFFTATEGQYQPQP
PAK2, sequence (Q13177 whole entry): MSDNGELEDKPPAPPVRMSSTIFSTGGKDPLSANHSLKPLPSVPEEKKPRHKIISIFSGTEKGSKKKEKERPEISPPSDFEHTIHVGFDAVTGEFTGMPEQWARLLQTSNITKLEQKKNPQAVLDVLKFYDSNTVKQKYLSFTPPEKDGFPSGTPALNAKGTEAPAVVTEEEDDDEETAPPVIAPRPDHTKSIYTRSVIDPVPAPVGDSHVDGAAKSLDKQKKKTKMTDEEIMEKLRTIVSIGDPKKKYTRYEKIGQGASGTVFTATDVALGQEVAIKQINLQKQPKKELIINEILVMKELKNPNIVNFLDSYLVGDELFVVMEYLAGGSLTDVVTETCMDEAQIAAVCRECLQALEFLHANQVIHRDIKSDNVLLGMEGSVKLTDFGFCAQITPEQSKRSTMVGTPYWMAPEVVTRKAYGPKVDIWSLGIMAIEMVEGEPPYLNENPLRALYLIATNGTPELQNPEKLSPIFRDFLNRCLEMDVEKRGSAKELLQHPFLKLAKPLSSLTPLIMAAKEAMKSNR
AKT2, sequence (P31751 whole entry): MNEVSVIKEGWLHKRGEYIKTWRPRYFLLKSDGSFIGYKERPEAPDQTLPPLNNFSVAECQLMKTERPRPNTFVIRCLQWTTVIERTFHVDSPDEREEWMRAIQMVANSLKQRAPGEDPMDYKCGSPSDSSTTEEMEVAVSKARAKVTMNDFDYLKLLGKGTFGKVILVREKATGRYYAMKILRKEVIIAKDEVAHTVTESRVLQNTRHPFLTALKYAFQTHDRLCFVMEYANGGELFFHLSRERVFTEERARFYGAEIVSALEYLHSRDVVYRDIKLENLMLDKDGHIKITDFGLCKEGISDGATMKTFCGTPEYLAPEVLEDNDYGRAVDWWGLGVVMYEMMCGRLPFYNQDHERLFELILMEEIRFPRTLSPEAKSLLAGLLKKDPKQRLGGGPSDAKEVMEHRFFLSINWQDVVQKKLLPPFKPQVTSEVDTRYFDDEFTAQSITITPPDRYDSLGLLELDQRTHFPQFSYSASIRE
JAK3, sequence (P52333 whole entry): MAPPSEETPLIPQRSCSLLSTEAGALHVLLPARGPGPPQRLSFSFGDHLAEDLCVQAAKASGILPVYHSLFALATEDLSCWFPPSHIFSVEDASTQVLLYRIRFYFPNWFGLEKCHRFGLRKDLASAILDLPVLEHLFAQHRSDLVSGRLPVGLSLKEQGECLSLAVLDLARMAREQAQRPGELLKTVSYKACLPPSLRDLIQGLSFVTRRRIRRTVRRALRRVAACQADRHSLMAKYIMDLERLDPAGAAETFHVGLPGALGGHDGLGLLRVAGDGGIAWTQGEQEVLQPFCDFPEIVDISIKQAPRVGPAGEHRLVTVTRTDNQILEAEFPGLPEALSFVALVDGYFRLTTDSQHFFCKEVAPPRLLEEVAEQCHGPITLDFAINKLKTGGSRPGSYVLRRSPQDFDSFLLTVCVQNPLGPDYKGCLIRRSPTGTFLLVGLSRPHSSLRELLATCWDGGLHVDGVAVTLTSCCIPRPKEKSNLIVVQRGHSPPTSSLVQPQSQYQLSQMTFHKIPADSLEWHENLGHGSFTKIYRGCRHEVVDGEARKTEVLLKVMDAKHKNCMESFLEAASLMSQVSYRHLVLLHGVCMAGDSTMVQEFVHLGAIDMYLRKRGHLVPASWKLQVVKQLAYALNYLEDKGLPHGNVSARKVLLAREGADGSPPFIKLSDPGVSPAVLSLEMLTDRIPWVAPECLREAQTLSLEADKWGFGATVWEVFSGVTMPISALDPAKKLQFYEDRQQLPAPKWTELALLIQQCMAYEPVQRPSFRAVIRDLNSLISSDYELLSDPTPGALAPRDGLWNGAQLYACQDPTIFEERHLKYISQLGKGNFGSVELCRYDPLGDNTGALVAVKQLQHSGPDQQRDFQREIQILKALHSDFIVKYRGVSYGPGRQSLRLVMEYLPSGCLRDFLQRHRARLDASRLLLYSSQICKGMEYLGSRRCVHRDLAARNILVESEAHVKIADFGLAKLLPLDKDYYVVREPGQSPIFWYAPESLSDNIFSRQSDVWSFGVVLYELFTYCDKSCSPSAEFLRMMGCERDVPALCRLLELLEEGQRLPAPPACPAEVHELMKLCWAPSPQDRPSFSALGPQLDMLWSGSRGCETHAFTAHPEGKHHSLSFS
STAT1, sequence (P42224 whole entry): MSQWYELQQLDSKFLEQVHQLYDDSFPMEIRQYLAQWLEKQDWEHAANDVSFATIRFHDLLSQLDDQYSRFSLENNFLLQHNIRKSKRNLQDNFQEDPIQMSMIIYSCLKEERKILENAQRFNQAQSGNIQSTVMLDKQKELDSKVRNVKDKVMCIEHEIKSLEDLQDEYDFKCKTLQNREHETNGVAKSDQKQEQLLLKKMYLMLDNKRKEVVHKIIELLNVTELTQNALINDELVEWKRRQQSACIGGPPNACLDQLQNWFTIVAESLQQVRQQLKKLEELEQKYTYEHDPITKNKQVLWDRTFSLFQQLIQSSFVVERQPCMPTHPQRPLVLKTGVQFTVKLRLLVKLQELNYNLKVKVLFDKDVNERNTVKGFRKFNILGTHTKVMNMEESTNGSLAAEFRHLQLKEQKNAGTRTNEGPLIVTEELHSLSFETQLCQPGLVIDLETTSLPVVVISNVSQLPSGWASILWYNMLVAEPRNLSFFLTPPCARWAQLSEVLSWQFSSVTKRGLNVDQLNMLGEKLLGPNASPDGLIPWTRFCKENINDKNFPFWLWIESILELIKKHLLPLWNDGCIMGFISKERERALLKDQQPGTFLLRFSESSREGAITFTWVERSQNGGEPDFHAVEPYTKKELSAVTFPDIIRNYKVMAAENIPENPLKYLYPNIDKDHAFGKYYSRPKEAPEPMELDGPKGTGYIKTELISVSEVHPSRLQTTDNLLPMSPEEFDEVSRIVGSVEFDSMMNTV
IKKb, sequence (O14920 whole entry): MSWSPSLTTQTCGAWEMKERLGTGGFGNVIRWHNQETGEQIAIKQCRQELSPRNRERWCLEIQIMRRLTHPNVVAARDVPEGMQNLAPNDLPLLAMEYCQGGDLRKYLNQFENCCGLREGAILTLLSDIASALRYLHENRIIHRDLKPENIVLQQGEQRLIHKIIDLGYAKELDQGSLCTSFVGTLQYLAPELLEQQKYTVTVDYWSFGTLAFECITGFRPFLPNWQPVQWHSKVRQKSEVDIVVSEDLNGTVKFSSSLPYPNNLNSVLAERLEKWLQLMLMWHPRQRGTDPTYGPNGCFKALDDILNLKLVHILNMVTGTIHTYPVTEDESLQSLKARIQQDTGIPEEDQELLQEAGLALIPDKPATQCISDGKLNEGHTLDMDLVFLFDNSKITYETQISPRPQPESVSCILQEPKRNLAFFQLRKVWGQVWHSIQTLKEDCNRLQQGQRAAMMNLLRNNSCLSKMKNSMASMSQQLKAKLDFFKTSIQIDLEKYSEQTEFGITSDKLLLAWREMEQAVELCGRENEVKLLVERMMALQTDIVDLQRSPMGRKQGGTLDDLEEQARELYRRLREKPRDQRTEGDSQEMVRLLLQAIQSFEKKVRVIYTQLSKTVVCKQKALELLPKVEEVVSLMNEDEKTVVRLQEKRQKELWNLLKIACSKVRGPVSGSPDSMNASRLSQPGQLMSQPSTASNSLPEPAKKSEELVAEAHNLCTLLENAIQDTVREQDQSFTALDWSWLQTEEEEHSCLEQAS

Compound: NS(=O)(=O)c1cccc2c1C(=O)c1cccc(O)c1C2=O [LLL12]
IC50 (U266 MM cells [1]): 0.49 µM
IC50 (ARH-77 MM cells [2]): 1.96 µM
reduction of STAT3 DNA binding activity (STAT3 [3]; 2.5μM): 30–33%
reduction of STAT3 DNA binding activity (STAT3 [3]; 5μM): 58–69%
Apoptosis (Annexin V/PI) (U266 MM cells [4]; U266, 2.5μM): 38.2%
Apoptosis (Annexin V/PI) (U266 MM cells [4]; U266, 5μM): 53.3%
Apoptosis (Annexin V/PI) (ARH-77 MM cells [5]; ARH-77, 2.5μM): 70.8%
Apoptosis (Annexin V/PI) (ARH-77 MM cells [5]; ARH-77, 5μM): 73.5%
Combinational Index (CI) (U266 cells): less than 1
STAT3 phosphorylation in tumors (ARH-77 MM tumor cells; Western blot): inhibited STAT3 phosphorylation
tumor volume (ARH-77 MM tumor cells; p < 0.05): significantly suppressed
tumor weight (ARH-77 MM tumor cells; p < 0.05): significantly suppressed
STAT3 phosphorylation at Tyr 705 (STAT3 [6]; U266 and ARH-77, 2.5μM or 5μM, 24 hours): inhibited STAT3 phosphorylation
STAT3 phosphorylation (STAT3 [6]; primary human MM cells from three patients): inhibited STAT3 phosphorylation
IL-6 and IFN-α induced STAT3 phosphorylation (STAT3 [7]): prevented phosphorylation of STAT3
STAT1 phosphorylation (STAT1): but not STAT1 or STAT2
STAT2 phosphorylation (STAT2): but not STAT1 or STAT2
STAT4 phosphorylation by IL-4 (STAT4): did not prevent phosphorylation
STAT6 phosphorylation by IL-4 (STAT6): did not prevent phosphorylation
phosphorylation of mTOR (mTOR): not reduced significantly
phosphorylation of Src (Src): not reduced significantly
phosphorylation of ERK(1/2) (ERK(1/2); ARH-77 MM cells, 5μM): slightly reduced
phosphorylation of ERK(1/2) (ERK(1/2); U266 MM cells): even increased
cleaved caspase-3 and cleaved PARP (RPMI-8226): did not induce
IL-6 increased cell proliferation/viability (MM1.S MM cells; IL-6 for 48 hours, MTT): blocked
STAT3 nuclear localization (STAT3 [8]): most STAT3 was retained in cytoplasm and absent in nuclei
transcription of cyclin D1, survivin, Bcl-2, Bcl-XL, DNMT1 [9]: inhibition of the transcription of all five
IC50 (BMX): > 100 µM
IC50 (Fgr): 57.2 µM
IC50 (LcK): > 100 µM
IC50 (BRK): > 100 µM
IC50 (Fyn): > 100 µM
IC50 (Lyn): > 100 µM
IC50 (CSK): 73.9 µM
IC50 (JAK3): 89.7 µM
IC50 (ZAP-70): > 100 µM
IC50 (AKT2): 91.8 µM
IC50 (IKKb): > 100 µM
IC50 (PAK2): > 100 µM
IC50 (CDK1/CyclinB): > 100 µM
IC50 (JNK1): > 100 µM
IC50 (PDGFR-a): > 100 µM
IC50 (FAK): > 100 µM
IC50 (JNK2): > 100 µM
IC50 (PKC-a): > 100 µM
IC50 (FGFR2): > 100 µM
IC50 (PAK1): > 100 µM
IC50 (PKC-d): > 100 µM
IC50 ([10]; read-out: IC50, kinases which contain an SH2 domain, BMX, BRK, CSK, Fgr, Fyn, JAK3, LcK, Lyn, ZAP-70, 57.19 μM to > 100 μM): ≥ 57.2 µM
IC50 ([10]; read-out: IC50, other protein kinases, AKT2, CDK1/cyclin B, FAK, FGFR2, IKKβ, JNK1, JNK2, PAK1, PAK2, PDGFR-α, PKC-α, PKC-δ, 91.76 μM to > 100 μM): ≥ 91.8 µM
bodyweights of treated mice [11]: not reduced
effect on normal cells [12]: little effects
effect on normal cells [13]: little effects

IL-6 and IFN-α induced STAT3 phosphorylation (STAT3 [7]): much less potent than LLL12
Compound: O=[N+]([O-])c1ccc2c(c1)S(=O)(=O)C=C2 [Stattic, reference compound]

Compound: Nc1cccc2c1CN(C1CCC(=O)NC1=O)C2=O (stereo not shown) [lenalidomide, Lenalidomide, reference compound]
cell viability (MM1.S MM cells; lenalidomide alone): dose-dependent reduction of cell viability
